Assay results taken from ChEMBL document CHEMBL4043167, “Identification of pyrazolopyrimidine arylsulfonamides as CC-chemokine receptor 4 (CCR4) antagonists” (Bioorg Med Chem, 2017).
In brackets after ≈: the same amount, converted by molar mass. Activity calls are given as the source filed them. The calls are words filed in the database; no cut-off is given here.

Key:
[1] = Lipophilicity, log D of the compound by chromatographic analysis; type: physicochemical
In short: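 Chromatographic logD measured at pH 7.4 (chromlogD7.4).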

[2] = Kinetic solubility of the compound by chemiluminescent nitrogen detection assay; type: physicochemical; details: read-out: Kinetic_solubility
[3] = molecular target: T1, C-C chemokine receptor type 4 (Homo sapiens, UniProt P51679); experiment: Antagonist activity at human recombinant CCR4 receptor expressed in CHO cell membranes by [35S]GTPgammaS binding assay; type: functional
T1 sequence (P51679 whole entry): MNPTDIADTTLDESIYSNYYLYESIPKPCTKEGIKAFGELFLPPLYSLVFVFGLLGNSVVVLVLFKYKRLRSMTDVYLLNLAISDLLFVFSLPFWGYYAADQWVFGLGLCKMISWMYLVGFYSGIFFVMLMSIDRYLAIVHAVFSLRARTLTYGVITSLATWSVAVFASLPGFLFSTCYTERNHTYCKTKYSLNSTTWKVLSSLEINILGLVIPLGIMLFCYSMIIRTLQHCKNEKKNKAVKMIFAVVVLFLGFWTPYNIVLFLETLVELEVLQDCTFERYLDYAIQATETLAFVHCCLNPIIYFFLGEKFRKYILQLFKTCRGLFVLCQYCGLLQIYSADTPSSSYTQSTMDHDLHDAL

[4] = molecular target: T1, C-C chemokine receptor type 4; experiment: (§1) Antagonist activity at CCR4 receptor in human whole blood assessed as F-actin polymerization after 30 mins by FACS-based flow cytometric analysis; details: read-out: pA2 (converted)
[5] = Half life in Sprague Dawley (crl:CD(SD)) rat at 1 mg/kg, iv by LCMS/MS method; type: ADME, organism-based; details: in vivo
In short: (§2)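 Rat given a single IV dose of 1 mg/kg; blood clearance, half-life and volume of distribution derived from the IV profile.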

[6] = Half life in Beagle dog at 1 mg/kg by LCMS/MS method; type: ADME, organism-based, Canis lupus familiaris; details: in vivo
[7] = Clearance in rat microsomes; type: ADME, Microsome
[8] = Clearance in dog microsomes; type: ADME, Canis lupus familiaris, Microsome
Rattus norvegicus = experiment: Clearance in Sprague Dawley (crl:CD(SD)) rat at 1 mg/kg, iv by LCMS/MS method; type: ADME, organism-based; details: in vivo; in short: as §2
[9] = Volume of distribution at steady state in Beagle dog at 1 mg/kg by LCMS/MS method; type: ADME, organism-based, Canis lupus familiaris; details: in vivo, read-out: Vdss
[10] = Volume of distribution at steady state in Sprague Dawley (crl:CD(SD)) rat at 1 mg/kg, iv by LCMS/MS method; type: ADME, organism-based; details: in vivo, read-out: Vdss; in short: as §2
albumin = albumin (Homo sapiens, UniProt P02768); experiment: Binding affinity to HSA; type: ADME; details: human serum albumin (HSA), read-out: PB (converted)
[11] = Oral bioavailability in Sprague Dawley (crl:CD(SD)) rat at 1 mg/kg by LCMS/MS method; type: ADME, organism-based; details: in vivo
In short: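 Rat given an oral dose of 1 mg/kg, with a 1 mg/kg IV dose for comparison; oral bioavailability calculated.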

[12] = Oral bioavailability in Beagle dog at 1 mg/kg by LCMS/MS method; type: ADME, organism-based, Canis lupus familiaris; details: in vivo
Canis familiaris = experiment: Clearance in Beagle dog at 0.5 mg/kg by LCMS/MS method; details: in vivo
[13] = Clearance in human microsomes; type: ADME, Microsome
[14] = molecular target: T2, C-C chemokine receptor type 4 (Homo sapiens) (UniProt P51679); experiment: as §1
T2 sequence (whole entry): T1 sequence (P51679 whole entry)

Chain of albumin (P02768 whole entry): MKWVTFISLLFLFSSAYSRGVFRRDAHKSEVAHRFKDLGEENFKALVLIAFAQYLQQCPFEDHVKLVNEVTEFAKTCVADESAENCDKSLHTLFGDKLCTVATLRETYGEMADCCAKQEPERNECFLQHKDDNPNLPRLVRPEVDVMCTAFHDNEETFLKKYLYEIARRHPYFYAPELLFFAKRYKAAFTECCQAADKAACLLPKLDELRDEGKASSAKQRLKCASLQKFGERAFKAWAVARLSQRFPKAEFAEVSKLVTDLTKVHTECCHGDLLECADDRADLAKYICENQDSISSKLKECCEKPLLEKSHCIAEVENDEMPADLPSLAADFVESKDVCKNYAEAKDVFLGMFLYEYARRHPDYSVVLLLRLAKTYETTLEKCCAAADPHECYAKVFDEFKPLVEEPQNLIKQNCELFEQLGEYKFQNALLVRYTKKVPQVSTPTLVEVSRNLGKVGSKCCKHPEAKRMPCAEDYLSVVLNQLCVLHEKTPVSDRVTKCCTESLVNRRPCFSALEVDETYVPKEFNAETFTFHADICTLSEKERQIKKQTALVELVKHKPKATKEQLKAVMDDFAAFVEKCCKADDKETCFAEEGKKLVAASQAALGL

COc1nn(C)c2cccc(NS(=O)(=O)c3cccc(Cl)c3Cl)c12
chromatographic logD [1]: 6.5
solubility kinetic [2]: 80 µM (≈ 30.9 µg/mL)
IC50 [3]: 0.794 µM

COCCNc1nc(NS(=O)(=O)c2cccc(Cl)c2Cl)c2c(OC)nn(C)c2n1
chromatographic logD [1]: 3.3
solubility kinetic [2]: ≥ 441 µM
IC50 [3]: 7.94 µM

COCCOc1nn(C)c2ncnc(NS(=O)(=O)c3cccc(Cl)c3Cl)c12
chromatographic logD [1]: 2.3
solubility kinetic [2]: ≥ 463 µM
IC50 [3]: 0.794 µM

COc1nn(C)c2ncnc(NS(=O)(=O)c3cccc(Cl)c3Cl)c12
Kb [4]: > 6.31 µM
half-life [5]: 1.9 h
half-life [6]: 0.6 h
CL [7]: 0.58 mL/min/g
CL [8]: 0.65 mL/min/g
clearance (Rattus norvegicus): 2 mL/min/kg
Vd [9]: 0.3 L/kg
Vd [10]: 0.3 L/kg
chromatographic logD [1]: 2.4
solubility kinetic [2]: ≥ 581 µM
fraction unbound (albumin): 0.015
bioavailability [11]: 62%
bioavailability [12]: 100%
clearance (Canis familiaris): 4 mL/min/kg
CL [13]: < 0.53 mL/min/g
IC50 [3]: 0.0631 µM

COc1nn(C)c2nc(C)nc(NS(=O)(=O)c3cccc(Cl)c3Cl)c12
chromatographic logD [1]: 3.4
solubility kinetic [2]: ≥ 557 µM
IC50 [3]: 0.631 µM

CCOc1n[nH]c2ncnc(NS(=O)(=O)c3cccc(Cl)c3Cl)c12
chromatographic logD [1]: 2.3
solubility kinetic [2]: ≥ 438 µM
IC50 [3]: 0.794 µM

COc1nn(C)c2nc(N(C)C)nc(NS(=O)(=O)c3cccc(Cl)c3Cl)c12
chromatographic logD [1]: 4
solubility kinetic [2]: ≥ 626 µM
IC50 [3]: 0.631 µM

CNc1nc(NS(=O)(=O)c2cccc(Cl)c2Cl)c2c(OC)nn(C)c2n1
chromatographic logD [1]: 3.2
solubility kinetic [2]: 376 µM (≈ 157 µg/mL)
IC50 [3]: 0.0794 µM

COc1nn(CCN(C)C)c2ncnc(NS(=O)(=O)c3cccc(Cl)c3Cl)c12
chromatographic logD [1]: 1.6
solubility kinetic [2]: 358 µM (≈ 159 µg/mL)
IC50 [3]: 3.98 µM

COc1nn(CC(=O)O)c2ncnc(NS(=O)(=O)c3cccc(Cl)c3Cl)c12
chromatographic logD [1]: 0.8
solubility kinetic [2]: ≥ 483 µM
IC50 [3]: 0.2 µM

COc1nn(C(C)C)c2ncnc(NS(=O)(=O)c3cccc(Cl)c3Cl)c12
chromatographic logD [1]: 4.5
solubility kinetic [2]: 404 µM (≈ 168 µg/mL)
IC50 [3]: 0.251 µM

CCNc1nc(NS(=O)(=O)c2cccc(Cl)c2Cl)c2c(OC)nn(C)c2n1
chromatographic logD [1]: 4.2
solubility kinetic [2]: 219 µM (≈ 94.5 µg/mL)
IC50 [3]: 0.251 µM

O=S(=O)(Nc1ncnc2[nH]nc(O)c12)c1cccc(Cl)c1Cl
chromatographic logD [1]: 0.8
solubility kinetic [2]: ≥ 234 µM
IC50 [3]: 15.8 µM

COc1n[nH]c2ncnc(NS(=O)(=O)c3cccc(Cl)c3Cl)c12
chromatographic logD [1]: 1.8
solubility kinetic [2]: 402 µM (≈ 150 µg/mL)
IC50 [3]: 0.158 µM

COc1nn(C)c2nc(NCCN(C)C)nc(NS(=O)(=O)c3cccc(Cl)c3Cl)c12
chromatographic logD [1]: 1.4
solubility kinetic [2]: ≥ 444 µM
IC50 [3]: > 31.6 µM

COc1nn(C)c2nc(NC(C)C)nc(NS(=O)(=O)c3cccc(Cl)c3Cl)c12
chromatographic logD [1]: 5.2
solubility kinetic [2]: ≥ 551 µM
IC50 [3]: 3.16 µM

COc1nn(C)c2nc(N)nc(NS(=O)(=O)c3cccc(Cl)c3Cl)c12
chromatographic logD [1]: 2.4
solubility kinetic [2]: ≥ 649 µM
IC50 [3]: 0.316 µM

Cn1ncc2c(NS(=O)(=O)c3cccc(Cl)c3Cl)ccnc21
chromatographic logD [1]: 1.7
solubility kinetic [2]: ≥ 310 µM
IC50 [3]: 12.6 µM

COc1ccc2c(cnn2C)c1NS(=O)(=O)c1cccc(Cl)c1Cl
chromatographic logD [1]: 5
solubility kinetic [2]: 175 µM (≈ 67.6 µg/mL)
IC50 [3]: 10 µM

Cn1ncc2c(NS(=O)(=O)c3cccc(Cl)c3Cl)cccc21
chromatographic logD [1]: 3.2
solubility kinetic [2]: 170 µM (≈ 60.6 µg/mL)
IC50 [3]: 3.16 µM

Cn1ncc2c(NS(=O)(=O)c3cccc(Cl)c3Cl)ncnc21
chromatographic logD [1]: 1.7
solubility kinetic [2]: 476 µM (≈ 171 µg/mL)
IC50 [3]: 1.26 µM

COc1cccc2c1c(NS(=O)(=O)c1cccc(Cl)c1Cl)nn2C
pA2 [14]: inactive
half-life [5]: 1.2 h
clearance (Rattus norvegicus): 17 mL/min/kg
Vd [10]: 0.5 L/kg
solubility kinetic [2]: 288 µM (≈ 111 µg/mL)
fraction unbound (albumin): 0.023
bioavailability [11]: 24%

Cn1nc(NS(=O)(=O)c2cccc(Cl)c2Cl)c2ccccc21
chromatographic logD [1]: 4.6
solubility kinetic [2]: 124 µM (≈ 44.2 µg/mL)
IC50 [3]: 2 µM

COc1ccc(COc2nc(Br)cnc2NS(=O)(=O)c2ccc(C)cc2)cc1OCCN(C)C
chromatographic logD [1]: 3.1
solubility kinetic [2]: 309 µM (≈ 170 µg/mL)

COc1nn(C2COC2)c2ncnc(NS(=O)(=O)c3cccc(Cl)c3Cl)c12
chromatographic logD [1]: 2.1
solubility kinetic [2]: 142 µM (≈ 61.1 µg/mL)
IC50 [3]: 0.251 µM

COc1nn(C)c2ncnc(NS(=O)(=O)c3ccc(Cl)s3)c12
Kb [4]: > 6.31 µM
chromatographic logD [1]: 1.6
solubility kinetic [2]: ≥ 538 µM
fraction unbound (albumin): 0.023
IC50 [3]: 0.0794 µM

COc1nn(CC(N)=O)c2ncnc(NS(=O)(=O)c3cccc(Cl)c3Cl)c12
chromatographic logD [1]: 1.1
solubility kinetic [2]: ≥ 490 µM
IC50 [3]: 0.501 µM

COc1nn(C)c2nc(NC3COC3)nc(NS(=O)(=O)c3cccc(Cl)c3Cl)c12
chromatographic logD [1]: 2.2
solubility kinetic [2]: ≥ 712 µM
IC50 [3]: 10 µM

COCCn1nc(OC)c2c(NS(=O)(=O)c3cccc(Cl)c3Cl)ncnc21
chromatographic logD [1]: 2.6
solubility kinetic [2]: ≥ 442 µM
IC50 [3]: 0.316 µM

CCn1[nH]c2ncnc(NS(=O)(=O)c3cccc(Cl)c3Cl)c2c1=O
chromatographic logD [1]: 1.2
solubility kinetic [2]: ≥ 383 µM
IC50 [3]: > 31.6 µM

COc1nc(NS(=O)(=O)c2cccc(Cl)c2Cl)c2c(OC)nn(C)c2n1
chromatographic logD [1]: 1.9
solubility kinetic [2]: 148 µM (≈ 61.9 µg/mL)
IC50 [3]: 0.794 µM

CNC(=O)Cn1nc(OC)c2c(NS(=O)(=O)c3cccc(Cl)c3Cl)ncnc21
chromatographic logD [1]: 1.3
solubility kinetic [2]: ≥ 509 µM
IC50 [3]: 0.631 µM
